Data from paper PMC2647857 (Journal of the American Chemical Society, 2009).
Several values for one entry are separate records, joined by “and”; a condition that tells them apart may be missing. Equal values may be shown once. Read-outs that look alike come from different tables or passages of the source.

How the values were obtained:
[1] = target: NP1-E55Q (Rhodnius prolixus, UniProt Q26239, E78Q); assay: biochemical; format: binding
[2] = Imidazole binding constant to Fe; design: species or system Rhodnius prolixus
[3] = Spectroelectrochemical midpoint potential, ligand-free; format: physicochemical, Rhodnius prolixus; details: for ΔEm = Em(mutant)−Em(standard) / Em: ligand-free
[4] = Spectroelectrochemical midpoint potential of the NO complex; format: physicochemical, Rhodnius prolixus; details: for ΔpHΔ(Em,NO) = ΔEm,NO(pH7.5) − ΔEm,NO(pH5.5) / ΔEm,NO = Em(mutant)−Em(standard) / Em,NO: NO bound
Summary of the method: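 Spectroelectrochemistry of ~0.05 mM E. coli-expressed protein in 0.1 M sodium phosphate or acetate at pH 5.5, 6.5 and 7.5, 27 ± 1 °C. SNAP supplied NO at a level fully complexing both oxidation states. Ag/AgCl reference ([…] mV vs SHE). Absorbance versus applied potential fit to Nernst equation; pH dependence and mutant−standard differences derived.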

[5] = Histamine binding constant to Fe; design: species or system Rhodnius prolixus; details: pH 7.5
[6] = NO bound, cited from earlier work
[7] = ligand-free, cited from earlier work
[8] = read-out: Kd for NO dissociation, Fe(III), cited from earlier work
[9] = NO binding constant to Fe; design: species or system Rhodnius prolixus; details: pH 7.5

NP1-E55Q, sequence (Q26239 24-207 E78Q): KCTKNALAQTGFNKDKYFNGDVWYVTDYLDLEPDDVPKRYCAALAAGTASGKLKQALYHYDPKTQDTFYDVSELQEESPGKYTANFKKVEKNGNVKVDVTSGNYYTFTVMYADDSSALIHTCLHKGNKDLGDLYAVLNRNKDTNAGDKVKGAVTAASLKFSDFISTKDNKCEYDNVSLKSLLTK

| Compound | ΔEm = Em(mutant)−Em(standard) ([3]; pH 5.5) [mV] | Em ([3]; pH 5.5, 27 °C) [mV vs. SHE] | ΔEm = Em(mutant)−Em(standard) ([3]; pH 6.5) [mV] | Em ([3]; pH 6.5, 27 °C) [mV vs. SHE] | ΔEm = Em(mutant)−Em(standard) ([3]; pH 7.5) [mV] | Em ([3]; pH 7.5, 27 °C) [mV vs. SHE] | ΔpHΔ(Em,NO) = ΔEm,NO(pH7.5) − ΔEm,NO(pH5.5) [4] [mV] | ΔEm,NO = Em(mutant)−Em(standard) ([4]; pH 5.5) | Em,NO ([4]; pH 5.5, 27 °C) [mV vs. SHE] | ΔEm,NO = Em(mutant)−Em(standard) ([4]; pH 6.5) [mV] | Em,NO ([4]; pH 6.5, 27 °C) [mV vs. SHE] | ΔEm,NO = Em(mutant)−Em(standard) ([4]; pH 7.5) | Em,NO ([4]; pH 7.5, 27 °C) [mV vs. SHE] | other results |
| --- | --- | --- | --- | --- | --- | --- | --- | --- | --- | --- | --- | --- | --- | --- |
| c1c[nH]cn1 [imidazole, imidazole (ImH)] |  |  |  |  |  |  |  |  |  |  |  |  |  | Kd [1]: 200 nM |
| NP2-D1A,D29A: site-directed mutant of NP2-D1A, D29 replaced by Ala | −17±3 | −334±3 | 19±6 | −308±3 | 12±3 | −313±1 | 50±3 | −28±2 mV | 20±1 | 26±2 | 36±1 | 22±2 mV | 2±1 | binding constant of imidazole larger than that of histamine ([2]; pH 7.5): 1.3 log units |
| NP2-D1A,D31A: site-directed mutant of NP2-D1A, D31 replaced by Ala | −55±6 | −373±6 | −45±9 | −372±8 | −41±4 | −366±3 | 22±3 | −10±2 mV | 38±2 | −3±2 | 7±2 | 12±3 mV | −8±2 |  |
| NP2-D1A,D36A: site-directed mutant of NP2-D1A, D36 replaced by Ala | 25±4 | −293±3 | 11±7 | −315±4 | 18±5 | −307±4 | 39±5 | −12±4 mV | 36±4 | 20±2 | 30±2 | 28±3 mV | 8±2 |  |
| NP2-D1A,D89A: site-directed mutant of NP2-D1A, D89 replaced by Ala | 34±3 | −284±3 | 23±7 | −304±4 | 5±4 | −320±3 | 33±3 | 3 mV and 3±2 mV |  | 9±2 | 19±1 | 37 mV and 37±2 mV | 17±2 |  |
| NP2-D1A,D99A: site-directed mutant of NP2-D1A, D99 replaced by Ala | 14±4 | −304±4 | 13±6 | −314±1 | −12±5 | −337±4 | 21±2 | −10±2 mV | 38±1 | −1±3 | 9±2 | 11±2 mV | −9±1 |  |
| NP2-D1A,D128A: site-directed mutant of NP2-D1A, D128 replaced by Ala | 7±4 | −311±4 |  |  | −57±4 | −382±3 | 38±4 | −16±4 mV | 32±3 | −8±2 | 2±1 | 22±2 mV | 2±1 |  |
| NP2-D1A,E53Q: site-directed mutant of NP2-D1A, buried E53 replaced by Gln |  |  |  |  | 10±4 | −316±3 | 64±4 | 40±3 mV | 88±3 | 95±2 | 105±1 | 104 mV and 104±3 mV | 84±2 |  |
| NP2-D1A,E100A: site-directed mutant of NP2-D1A, E100 replaced by Ala | 6±6 | −312±6 | 17±7 | −310±3 | −32±6 | −357±5 | 24±3 | −5±2 mV | 43±2 | −5±2 | 5±1 | 19±2 mV | 0±1 | larger histamine binding constant than standard [5]: 0.7 log units |
| NP2-D1A,E124A: site-directed mutant of NP2-D1A, E124 replaced by Ala | 125±4 | −193±4 |  |  | 7±4 | −318±2 | −2±6 | 4±5 mV | 52±5 |  |  | 2±3 mV | −18±3 | increase in imidazole binding constant ([2]; at both pH values (5.5 and 7.5)): 0.7 log units |
| NP2-D1A,K127A: site-directed mutant of NP2-D1A, K127 replaced by Ala | −9±5 | −327±5 | −2±6 | −329±3 | −54±4 | −379±2 | 27±5 | −27±3 mV | 21±2 | −4±2 | 6±2 |  | −20±4 | midpoint potential more negative with respect to NP2-D1A ([3]; pH 7.5, absence of NO): 54 mV |
| NP2-D1A: D1A mutant of NP2 with M0 cleaved during expression, used as standard |  |  |  |  |  |  |  |  |  |  |  |  |  | Em,NO ([6]; pH 5.5, 27 °C ref 20): 48±1 mV vs. SHE; Em,NO ([6]; pH 6.5, 27 °C ref 20): 10±1 mV vs. SHE; Em,NO ([6]; pH 7.5, 27 °C ref 20): −20±1 mV vs. SHE; Em ([7]; pH 5.5, 27 °C ref 20): −318±1 mV vs. SHE; Em ([7]; pH 6.5, 27 °C ref 20): −327±6 mV vs. SHE; Em ([7]; pH 7.5, 27 °C ref 20): −325±3 mV vs. SHE; decrease of NO-bound Em between pH 5.5 and 7.5 ([4]; NO complex): 68 mV; pH dependence of Em, negative shift ([4]; NO complex, pH 5.5–7.5 range): 34 mV/pH unit |
| NP2–M0D1: recombinant wild-type nitrophorin 2 expressed with the N-terminal methionine present |  |  |  |  |  |  |  |  |  |  |  |  |  | Kd ([8]; pH 5.5 ref 19): 1 nM; Kd ([8]; pH 7.5 ref 19): 20 nM; NO formation constant Kf, Fe(III) form [9]: 2e+08 M⁻¹; Kd ([9]; read-out: NO dissociation constant Kd, Fe(III) form): 5 nM |
